This is a sample that favours compounds with a hit; in the whole collection about 3.5% have one here.
MrgX1 antagonist = antagonists of human MrgX1 receptor | MRGX1-HEK293 calcium flux, Fluo-4, BAM8-22 antagonism; stronger effect = lower value | B-score at 10 µM | 1.3% of 310,000 active | AID 588676;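 active = calcium-response B-score plate-corrected more than 3 library SD below zero, starting fluorescence within 5 deviations, no agonist response on first addition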;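 also: peak minus trough fluorescence over baseline after final BAM8-22 challenge near maximal dose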
Target sequence (Q96LB2 whole entry, looked up): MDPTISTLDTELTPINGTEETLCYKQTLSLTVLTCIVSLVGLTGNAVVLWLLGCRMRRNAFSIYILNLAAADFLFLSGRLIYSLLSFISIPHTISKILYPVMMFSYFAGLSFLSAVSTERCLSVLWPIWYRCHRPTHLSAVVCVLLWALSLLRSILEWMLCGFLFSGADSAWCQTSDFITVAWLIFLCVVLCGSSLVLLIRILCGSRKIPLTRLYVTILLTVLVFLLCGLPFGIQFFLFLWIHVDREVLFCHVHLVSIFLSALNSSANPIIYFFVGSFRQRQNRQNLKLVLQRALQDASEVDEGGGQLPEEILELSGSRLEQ
RGS4 inh = inhibitors of human RGS4. P49798. HEK293 M3R/RGS4 inducible, Fluo-4 calcium flux; stronger effect = higher value; triggered by carbachol at its EC20. B-score at 10 µM. 0.45% of 310,000 active. AID 463165;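 active = B-score, a plate-corrected calcium signal, over three deviations above library mean, with baseline fluorescence within five deviations of library mean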;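 also: RGS4 expression induced by doxycycline in cells with stable M3 receptor; B-score is computed from the integrated fluorescence ratio over baseline after carbachol; higher B-score means a larger calcium signal and so more RGS4 inhibition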
Target sequence (P49798 whole entry, looked up): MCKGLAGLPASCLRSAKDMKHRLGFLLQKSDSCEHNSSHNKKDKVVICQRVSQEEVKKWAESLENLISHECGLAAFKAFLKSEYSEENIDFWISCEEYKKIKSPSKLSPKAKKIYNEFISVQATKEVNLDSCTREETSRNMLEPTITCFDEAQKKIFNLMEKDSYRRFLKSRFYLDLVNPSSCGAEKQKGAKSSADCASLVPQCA
MrgX1 allo act = human MrgX1 positive allosteric modulation, primary screen | Q96LB2 | MrgX1-HEK293, Fluo-4 calcium flux, FDSS; stronger effect = higher value | B-score at 10 µM | 0.63% of 310,000 active | AID 588675;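 active = plate-corrected calcium response at least 3 library SD above typical, normal starting fluorescence, not activating the receptor alone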;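 also: compound read alongside a low EC10 to EC30 dose of BAM8-22 agonist; peak minus trough fluorescence over baseline measured at the second addition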
MrgX1 ag = activates human MrgX1 receptor signaling; MrgX1-HEK293 cells, Fluo-4 calcium fluorescence, agonist mode; stronger effect = higher value; B-score at 10 µM; 0.44% of 310,000 active; AID 588627;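 active = calcium response B-score plate-corrected fluorescence ratio at least 3 library SD, with starting fluorescence B-score inside 5 SD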
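Assay system: MrgX1-expressing HEK293 cells / Amount: fifteen thousand cells per well / Doses: test compound in the initial addition of three / Timing: cells plated overnight, dye loaded 0.5 h 37 °C, 0.5 h room temperature / Technique: kinetic calcium dye fluorescence, Fluo-4 NW / Control set: positive and negative controls per plate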
RGS4 pot = potentiators or activators of RGS4. AID 463111. 0.92% of 310,000 active. HEK293 M3R/inducible RGS4, carbachol calcium flux Fluo4; stronger effect = lower value. B-score at 10 µM;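 active = B-score of the integrated calcium signal more than 4 SD below the library mean, with starting fluorescence not abnormally high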;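 also: negative B-score means reduced calcium response which marks RGS4 activation or potentiation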
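test system = M3R-expressing HEK293 line, RGS4 induced by doxycycline | probe or stimulus = carbachol at ECmax as muscarinic agonist stimulus | timing = dye loading 30 min 37 °C, buffer rest 30 min RT | signal = calcium dye Fluo4 fluorescence | evaluation = B score from integrated fluorescence ratio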
RGS4 block valid = RGS4 inhibitor validation | shares compounds with RGS4 inh | HEK293 M3R/RGS4, carbachol calcium Fluo-4 fluorescence; carbachol added at its EC20; 0 = buffer wells, 100 = carbachol control | calcium response, % at 10 µM | 65% of 1,700 active;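 active = duplicate-averaged calcium response above the buffer-only control mean plus 5 SD of those controls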;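 also: integrated fluorescence ratio F max minus min over baseline F0; higher response in RGS4-induced cells means RGS4 inhibition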
RGS4 uninduced = checks RGS4 inhibitor effects in non-induced HEK293 M3R cells | activity (percent), % at 10 µM | shares compounds with RGS4 inh | carbachol calcium Fluo-4; submaximal (EC20) carbachol stimulus; buffer wells 0%, carbachol control wells 100% | 20% of 1,900 active; call rule not given here;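 also: RGS4 induction absent so cells express M3R without RGS4; higher means more calcium signal and flags a non-specific hit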
M3R basal Ca ctr = signal in non-induced cells without carbachol, RGS4 inhibitor counter-screen. shares compounds with RGS4 inh. HEK293 M3R/RGS4 non-induced, Fluo-4 calcium, no carbachol; normalised: buffer wells 0%, carbachol wells 100%. calcium response (agonist-mode artifact), % at 10 µM. 22% of 1,900 active. AID 493001;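 active = duplicate-averaged calcium rise in uninduced cells above buffer wells' mean plus 5 SD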
Numbers stand for hits; - = inactive; . = no result given.

SMILES | MrgX1 antagonist | RGS4 inh | MrgX1 allo act | MrgX1 ag | RGS4 pot | RGS4 block valid | RGS4 uninduced | M3R basal Ca ctr
CC(=O)NC12CC3CC(C1)CC(C(=O)N1CCN(c4ncccn4)CC1)(C3)C2 | - | - | - | - | - | . | . | .
COCCCNC(=S)N(CCO)Cc1cc2cc3c(cc2[nH]c1=O)OCCO3 | - | 5.2 | - | - | - | - | - | -
CCCn1c(CN2CCN(C(=O)OCC)CC2)nc2cc(NC(=O)C(C)C)ccc21 | - | - | - | - | - | . | . | .
COc1nc(N)nc(NC(=O)c2cccs2)c1N=O | - | 8.1 | - | - | - | 16% | - | -
OCCN(CCO)c1ccc(C(c2ccccc2Cl)c2ccc(N(CCO)CCO)cc2Cl)c(Cl)c1 | - | - | - | - | - | - | - | 15%
CCn1c(SCC(=O)N2CCCCC2C)nc2c1c(=O)n(C)c(=O)n2C (stereo unspecified) | - | - | - | - | - | . | . | .
CCCOc1ccc(C(=O)CCNC(Cc2c[nH]c3ccccc23)C(=O)O)cc1 (stereo unspecified) | - | 6.7 | - | - | - | 10% | 46% | 27%
Cc1ccc(C(=O)/C=C/C(=O)O)cc1 | - | 15.9 | - | - | - | 64.5% | 43.5% | 14.5%
Cc1ccc(NC(=O)CN(C)C(=O)c2cccnc2Nc2cccc(C(F)(F)F)c2)cc1 | - | 6.8 | - | - | - | 18% | - | -
Cc1ccc(-c2cc(-c3ccccc3)nc(N)c2C#N)o1 | - | - | - | - | - | - | - | -
O=C(Nc1nc(-c2cccc3ccccc23)cs1)c1cnccn1 | - | 5.5 | - | - | - | 28% | 34% | -
Cc1ccc(/C=C2/NC(=O)N(Cc3ccc(Br)cc3)C2=O)o1 | - | - | - | - | - | - | - | 21.5%
COC(=O)c1c(C)cc(O)c(C=O)c1O | - | 5.25 | - | - | - | 26.5% | - | -
Cc1c(C(=O)N/N=C/c2ccccn2)nnn1-c1nonc1N | - | - | - | - | - | . | . | .
N=C1S/C(=C\c2ccc(-c3ccccc3C(=O)O)o2)C(=O)N1c1ccc2c(c1)OCO2 | . | - | . | . | - | . | . | .
CCOc1ccc(-c2c(C(=O)N/N=C/c3cccc(Br)c3)nnn2-c2nonc2N)cc1 | - | - | - | - | - | - | - | 8.0%
Nn1c(Nc2ccccc2)nc2sc3c(c2c1=O)CCCC3 | - | - | - | - | - | - | - | -
CCOC(=O)C1=C(C)n2c(s/c(=C/c3cccc([N+](=O)[O-])c3)c2=O)=NC1c1ccc(O)c(OC)c1 (stereo unspecified) | - | 33.9 | - | - | - | 66.0% | 34.5% | 20.0%
N#Cc1c(-c2ccccc2Cl)noc1/C=C/Nc1ccc(C(=O)O)cc1 | - | - | - | - | - | . | - | -
O=C(O)COc1ccc(/C=C2/SC(=S)N(Cc3ccccc3)C2=O)cc1 | - | - | - | - | - | . | 42.0% | -
COc1ccc(Br)cc1CN1CCN(S(=O)(=O)Cc2ccccc2)CC1 | - | 27.6 | - | - | - | - | - | -
Cc1c(OCC(=O)N[C@@H](CSCc2ccccc2)C(=O)O)ccc2c3c(c(=O)oc12)CCC3 | . | 4.9 | . | . | - | - | - | -
CCOC(=O)C1=C(CN2CC(C)CC(C)C2)NC(=O)NC1c1ccc2c(c1)OCO2 (stereo unspecified) | - | - | - | - | - | . | . | .
Cc1ccc(Nc2c(-c3ccc(C)o3)nc3cnccn23)cc1 | - | - | - | - | - | - | - | -
CC(=O)Nc1ccc(N/C(N)=N/c2nc(C)cc(C)n2)cc1 | - | - | - | - | - | . | . | .
SMILES | MrgX1 antagonist | RGS4 inh | MrgX1 allo act | MrgX1 ag | RGS4 pot | RGS4 block valid | RGS4 uninduced | M3R basal Ca ctr
Cc1ccc(-c2cc(Cc3ccccc3)c(=O)[nH]n2)cc1 | - | - | - | - | - | . | . | .
CCN(CC)c1ccc(/C=N/NC(=O)c2cc(C)nc3ccccc23)cc1 | - | - | - | - | - | . | . | .
O=C(Nc1nnc(-c2ccc3c(c2)OCCO3)o1)C1CCCCC1 | - | 8.4 | - | - | - | 7.0% | - | -
COC1=NS(=O)(=O)c2ccccc21 | - | - | - | - | - | . | . | .
CCN1CCN(c2oc(COc3ccc(Cl)cc3)nc2C#N)CC1 | - | - | - | - | - | . | . | .
Fc1ccc(-c2[nH]ncc2CN2CCN(c3ccc(F)cc3)CC2)cc1 | - | 6.89 | - | - | - | 22.0% | 49.5% | -
COc1ccc(CN2CCNC(=O)C2CC(=O)N(C)Cc2nonc2C)c(F)c1 (stereo unspecified) | - | - | - | - | - | . | . | .
Cc1cc(Cl)ccc1N(CC(=O)N=Nc1c(O)[nH]c2ccccc12)S(C)(=O)=O | - | 4.9 | - | - | - | 5.5% | - | -
Cc1ccccc1C(=O)N=c1c(C#N)cc2c(=O)n3cccc(C)c3nc2n1Cc1ccco1 | - | - | - | - | - | . | . | .
COc1ccc(-c2csc(NC(=O)CSc3nc(C)cs3)n2)cc1 | - | - | - | - | - | . | . | .
COc1ccccc1-c1ccc(/C=C2/C=C(C)OC2=O)o1 | - | - | - | - | - | . | . | .
CC(=O)C1C(c2ccc(C)cc2)c2c(noc2C)CC1(C)O (stereo unspecified) | - | - | - | - | - | . | . | .
CC(=O)OCCSc1c(-c2ccccc2)c2cc(Cl)ccc2[nH]c1=O | - | 4.77 | - | - | - | 13.5% | - | -
CC(=O)N1c2ccc(S(=O)(=O)NCC3CCC(C(=O)N4CCC(C)CC4)CC3)cc2CC1C (stereo unspecified) | - | - | - | - | - | . | . | .
CN(C(=O)CN1C(=O)/C(=C/c2ccccc2F)SC1=S)C1CCS(=O)(=O)C1 (stereo unspecified) | - | - | - | - | - | . | . | .
COc1ccc(-c2csc(Nc3ccc(S(=O)(=O)Nc4cc(C)on4)cc3)n2)cc1 | - | 14.5 | - | - | - | 30.5% | 36.5% | -
O=C(CSc1nc2ccccc2[nH]1)Nc1nc(-c2cccc(Br)c2)cs1 | - | 7.7 | - | - | - | 15.5% | - | -
O=C(N/N=C/C(Br)=C/c1ccccc1)c1n[nH]c2c1CCC2 | - | 5.1 | - | - | - | 18% | - | -
O=C(/C=C/c1ccco1)Nc1nc(-c2ccccn2)cs1 | - | 12 | - | - | - | 22% | - | -
CC(O)(C#CCN1CCCC1)c1ccccc1 (stereo unspecified) | - | - | - | - | - | . | . | .
O=C(c1ccc2[nH]c(=O)c(=O)[nH]c2c1)N1CCc2ccccc2C1 | - | - | - | - | - | . | . | .
CC(=O)Nc1ccc(Nc2cc(C(C)C)nc3c(-c4ccccc4)c(C)nn23)cc1 | - | 7.2 | - | - | - | 41% | 60% | -
CCOc1ccccc1NC(=O)CN(c1ccc(C)cc1)S(=O)(=O)c1c(C)n[nH]c1C | - | - | - | - | - | . | . | .
Cn1c(COc2ccc(Cl)cc2Cl)nnc1SCC(=O)NCC1CCCO1 (stereo unspecified) | - | - | - | - | - | . | . | .
CCOc1ccc(/C=c2\sc3nc(-c4ccco4)nn3c2=O)cc1OCC | - | 6 | - | - | - | 8.5% | - | 133%

Screening results (PubChem)
